Screening results from PubChem BioAssay.
Insulin prom up: insulin promoter activators in MIN6 cells, imaging, high-content screening, mouse beta cells. actives 0.3% (n = 190,000). z-score at 5 µM. MIN6 insulin promoter-GFP reporter; active compounds read high;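 active = z-score above 3 at 5 µM with at least 500 cells counted in the well; inconclusive = wells under 500 cells, flagged as cytotoxic or low count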
INS promoter inh: inhibitors of insulin promoter-driven GFP, primary screen, imaging, TRM-6 cells (human fetal islet line), eGFP reporter, cell count; AID 1273, 2008; inhibition, % at 2 µM; actives 0.9% (n = 130,000); reporter expression induced with tamoxifen;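 active = inhibition above the mean plus 3 SD, with well images judged a real hit on visual review, cut at about 60% in these data, passing the limit was not always enough; inconclusive = inhibition over the cutoff but images rejected on review; inactive = inhibition not above the cutoff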
Yeast lifespan up: compounds extending yeast replicative lifespan, primary screen, S. cerevisiae, OD615 | actives 0.68% (n = 130,000) | inhibition of the nicotinamide effect, % at 10 µM | S. cerevisiae growth with nicotinamide; deaD strain in restrictive glucose medium;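 active = inhibition above a set limit, placed 3 SD over the median of all compounds, cut at about 26% in these data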
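Assay system: engineered S. cerevisiae DeaD replicative-lifespan strain, galactose-grown log-phase cells; Buffer or medium: CSMM-D glucose medium, restrictive; Probe or stimulus: nicotinamide 1.5 mM; Compound: single dose 10 µM compound, 0.25% DMSO; Schedule: 4 h preincubation then 48 h treatment at 30 °C; Technique: OD615 measurement.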
RAM inhibit: inhibitors of the yeast RAM network, primary screen, dse1pr::URA3 reporter, 5-FOA selection | actives 1.8% (n = 190,000) | inhibition, % at 50 µM | S. cerevisiae dse1pr::URA3 reporter, 5-FOA growth OD615, 2 d; analog-sensitive cbk1-as2 kinase mutant strain;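 active = inhibition above a set limit, 3 SD over mean compound inhibition, cut at about 8.4% in these data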;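 note: inhibition rescues growth on 5-FOA so higher OD means more RAM inhibition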
BB579 growth dn: growth inhibitors of yeast BB579 in restrictive medium, primary screen, yeast lifespan-shortening project, S. cerevisiae. OD615, 48 h. actives 0.51% (n = 140,000). AID 804, 2007. inhibition, % at 10 µM;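 active = inhibition above a set limit, 3 SD over the mean compound inhibition, cut at about 44% in these data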
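Assay system: S. cerevisiae DeaD strain BB579 yeast. Medium: CSMM-D restrictive synthetic medium containing dextrose (glucose). Times: 4 h cell preincubation, 48 h compound exposure, 30 °C humidified. Signal: OD615 turbidity measurement. Benchmarks: positive control amphotericin B 10 µg/mL.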
RAM efflux-def: 5-FOA growth of efflux-deficient control yeast, dose response, counter-screen for RAM network inhibitor project, S. cerevisiae, OD615; shares compounds with RAM inhibit; S. cerevisiae efflux-deficient reporter strain, 5-FOA growth OD615, 2 days; max inhibition, %; 1,200 tested, under 10 active; AID 1305, 2008; call rule not given here
Hits are given with their value. An excerpt weighted towards active compounds, which were near 3% of everything screened.

`C=CCSc1nc2ccccc2c2nc(-c3ccccc3)nn12` gave Insulin prom up inactive, INS promoter inh inactive, Yeast lifespan up inactive, RAM inhibit 13.0, BB579 growth dn inactive and RAM efflux-def inactive.
Screening O=C(O)C1C(c2ccccc2)C(C(=O)OCc2ccco2)C1c1ccccc1 (stereo not given) returned Insulin prom up inactive, INS promoter inh inactive, RAM inhibit inactive and BB579 growth dn inactive.
CCCNS(=O)(=O)c1ccc(CCC(=O)Nc2cc(Cl)ccc2Oc2ccccc2)cc1 was read as Insulin prom up inactive, RAM inhibit 11.6, BB579 growth dn inactive and RAM efflux-def inactive.
`COc1ccc(/C=C/C(=O)c2c(O)c(OC)c3occc3c2OC)cc1` gave Insulin prom up inactive, RAM inhibit 12 and RAM efflux-def inactive.
`COc1ccc(CN2C(=O)c3ccccc3C(/C=N\OCc3ccc(C)cc3)C2=O)cc1` (stereo not given) gave INS promoter inh inactive, Yeast lifespan up inactive, RAM inhibit 13.6, BB579 growth dn inactive and RAM efflux-def inactive.
For COc1ccc(-n2c(C)cc(/C=N/Nc3nnc(C)n3N)c2C)cc1 the results were Insulin prom up inactive, INS promoter inh inactive, Yeast lifespan up inactive, RAM inhibit inactive and BB579 growth dn inactive.
Screening CCOC(=O)c1c(NC(=O)CSc2nnc(Cc3ccccc3)o2)sc(C)c1C returned INS promoter inh inactive, RAM inhibit 14.2, BB579 growth dn inactive and RAM efflux-def inactive.
CC(C)(C)NS(=O)(=O)c1ccc(CCC(=O)Nc2cc(Cl)ccc2Oc2ccccc2)cc1 was read as Insulin prom up inconclusive, INS promoter inh inactive, Yeast lifespan up inactive, RAM inhibit inactive and BB579 growth dn inactive.
For CCS(=O)(=O)c1ccc(-c2csc(-c3ccc(Cl)cc3)n2)c(Cl)c1Cl the results were Insulin prom up inactive, INS promoter inh inactive, Yeast lifespan up inactive, RAM inhibit 11.5, BB579 growth dn inactive and RAM efflux-def inactive.
Screening C=C(C)C1CC=C(C)/C(=N/NC(=O)c2ccc(NC(=O)CC)cc2)C1 (stereo not given) returned Insulin prom up inactive, INS promoter inh inactive, Yeast lifespan up inactive, RAM inhibit inactive and BB579 growth dn inactive.
c1ccc(CN2CCC(N3CCN(Cc4ccc5c(c4)OCO5)CC3)CC2)cc1 was read as Insulin prom up inactive.
Cc1ccc(SCCNC(=O)c2ccc(C)c(S(=O)(=O)Nc3ccccc3C)c2)cc1 was read as Insulin prom up inactive, Yeast lifespan up inactive, RAM inhibit 17, BB579 growth dn inactive and RAM efflux-def inactive.
`Cc1ccc(CS/C(Nc2ccccc2C)=C(\C#N)C(=O)NCc2ccco2)c(C)c1` gave Insulin prom up inactive, INS promoter inh inactive, Yeast lifespan up inactive, RAM inhibit 13.0, BB579 growth dn inactive and RAM efflux-def inactive.
`O=C(NC12CC3CC(CC(C3)C1)C2)OCCNC1CCCCC1` gave Insulin prom up inactive.
`Cn1c(=O)[nH]c(=O)c2c1nc(Sc1ccccc1)n2CCc1ccccc1` gave Insulin prom up inactive, Yeast lifespan up inactive, RAM inhibit inactive, BB579 growth dn inactive and RAM efflux-def inactive.
`O=C1CCCC/C1=N\Nc1ccc(C2CCCCC2)cc1` gave Insulin prom up inactive.
COc1cc(/C=N/Nc2ccc(Cl)cc2)ccc1OC(=O)c1cccs1 was read as Insulin prom up inactive, INS promoter inh inactive, Yeast lifespan up inactive, RAM inhibit 11.8, BB579 growth dn inactive and RAM efflux-def inactive.
COc1ccc(C(=O)/C=C/C(=O)N(CC(=O)NCCC(C)C)Cc2cccs2)c(O)c1 was read as Insulin prom up inactive, RAM inhibit 11.8 and RAM efflux-def inactive.
For OCCC1CN(Cc2cccn2-c2cccnc2)CCN1Cc1ccccc1 (stereo not given) the results were Insulin prom up inactive and RAM inhibit inactive.
Screening COCCCn1c(SCC(=O)Nc2ccc(C(C)=O)cc2)nc2ccccc2c1=O returned Insulin prom up inactive, INS promoter inh inactive, Yeast lifespan up inactive, RAM inhibit inactive and BB579 growth dn inactive.
For Cc1ccccc1N/C(SCc1ccc(Cl)cc1)=C(/C#N)C(=O)NCc1ccco1 the results were Insulin prom up inactive, INS promoter inh inactive, Yeast lifespan up inactive, RAM inhibit 14.7, BB579 growth dn inactive and RAM efflux-def inactive.
CC(C)Cn1c(=O)c(C(=O)Nc2ccccc2S(N)(=O)=O)c(O)c2ccccc21 was read as Insulin prom up inactive, INS promoter inh inactive, Yeast lifespan up inactive, RAM inhibit inactive and BB579 growth dn inactive.
`CCSC1=N/C(=C\c2ccc(-c3ccccc3[N+](=O)[O-])o2)C(=O)S1` gave Insulin prom up inactive, INS promoter inh inactive, Yeast lifespan up inactive, RAM inhibit 14.2, BB579 growth dn inactive and RAM efflux-def inactive.
COC(=O)c1c(NC(=O)CCC(=O)O)sc2c1CCCCC2 was read as Insulin prom up inactive, Yeast lifespan up inactive, RAM inhibit inactive and BB579 growth dn inactive.
`Cc1ccc(S(=O)(=O)N(C)C)cc1NC(=S)N1CCN(Cc2ccc3c(c2)OCO3)CC1` gave Insulin prom up inactive and RAM inhibit inactive.
For O=C(Nc1ccc(Cl)c(Cl)c1)c1ccc(Cn2cc(Cl)cn2)cc1 the results were Insulin prom up inactive, Yeast lifespan up inactive, RAM inhibit 13.2, BB579 growth dn inactive and RAM efflux-def inactive.
Screening CCOC(=O)c1c(NC(C)=O)sc2c(OC)c(Br)ccc12 returned Insulin prom up inactive, INS promoter inh inactive, Yeast lifespan up inactive, RAM inhibit inactive and BB579 growth dn inactive.
Screening CCN(CC)c1ccc(/C=C(\C#N)c2ccccn2)cc1 returned Insulin prom up inactive, INS promoter inh inactive, Yeast lifespan up inactive, RAM inhibit inactive and BB579 growth dn inactive.
`COc1cc(/C=C(\C#N)c2ccccn2)ccc1OCc1ccc(Cl)cc1` gave Insulin prom up inactive, Yeast lifespan up inactive, RAM inhibit 11.7, BB579 growth dn inactive and RAM efflux-def inactive.
`CCNc1ccc2noc3c2c1C(=O)c1ccccc1-3` gave INS promoter inh inactive, RAM inhibit 19.9, BB579 growth dn inactive and RAM efflux-def inactive.
For CCOC(=O)C1=NN(c2ccccc2C)C2=NC(C)=C(C(=O)OC)C(c3cccc(OC)c3)N12 (stereo not given) the results were Insulin prom up inactive, Yeast lifespan up inactive, RAM inhibit 22.7, BB579 growth dn inactive and RAM efflux-def inactive.
Screening O=C(CC1SC(=Nc2ccc(OC(F)F)cc2)N(CCC2=CCCCC2)C1=O)Nc1ccccc1F (stereo not given) returned Insulin prom up inconclusive, INS promoter inh inactive, Yeast lifespan up inactive, RAM inhibit 11, BB579 growth dn inactive and RAM efflux-def inactive.
